Consider nine compounds from PubChem BioAssay AID652196 (Vanderbilt Specialized Chemistry Center, 2013).

Sequence of Metabotropic glutamate receptor 5 (Rattus norvegicus) (P31424 whole entry, looked up): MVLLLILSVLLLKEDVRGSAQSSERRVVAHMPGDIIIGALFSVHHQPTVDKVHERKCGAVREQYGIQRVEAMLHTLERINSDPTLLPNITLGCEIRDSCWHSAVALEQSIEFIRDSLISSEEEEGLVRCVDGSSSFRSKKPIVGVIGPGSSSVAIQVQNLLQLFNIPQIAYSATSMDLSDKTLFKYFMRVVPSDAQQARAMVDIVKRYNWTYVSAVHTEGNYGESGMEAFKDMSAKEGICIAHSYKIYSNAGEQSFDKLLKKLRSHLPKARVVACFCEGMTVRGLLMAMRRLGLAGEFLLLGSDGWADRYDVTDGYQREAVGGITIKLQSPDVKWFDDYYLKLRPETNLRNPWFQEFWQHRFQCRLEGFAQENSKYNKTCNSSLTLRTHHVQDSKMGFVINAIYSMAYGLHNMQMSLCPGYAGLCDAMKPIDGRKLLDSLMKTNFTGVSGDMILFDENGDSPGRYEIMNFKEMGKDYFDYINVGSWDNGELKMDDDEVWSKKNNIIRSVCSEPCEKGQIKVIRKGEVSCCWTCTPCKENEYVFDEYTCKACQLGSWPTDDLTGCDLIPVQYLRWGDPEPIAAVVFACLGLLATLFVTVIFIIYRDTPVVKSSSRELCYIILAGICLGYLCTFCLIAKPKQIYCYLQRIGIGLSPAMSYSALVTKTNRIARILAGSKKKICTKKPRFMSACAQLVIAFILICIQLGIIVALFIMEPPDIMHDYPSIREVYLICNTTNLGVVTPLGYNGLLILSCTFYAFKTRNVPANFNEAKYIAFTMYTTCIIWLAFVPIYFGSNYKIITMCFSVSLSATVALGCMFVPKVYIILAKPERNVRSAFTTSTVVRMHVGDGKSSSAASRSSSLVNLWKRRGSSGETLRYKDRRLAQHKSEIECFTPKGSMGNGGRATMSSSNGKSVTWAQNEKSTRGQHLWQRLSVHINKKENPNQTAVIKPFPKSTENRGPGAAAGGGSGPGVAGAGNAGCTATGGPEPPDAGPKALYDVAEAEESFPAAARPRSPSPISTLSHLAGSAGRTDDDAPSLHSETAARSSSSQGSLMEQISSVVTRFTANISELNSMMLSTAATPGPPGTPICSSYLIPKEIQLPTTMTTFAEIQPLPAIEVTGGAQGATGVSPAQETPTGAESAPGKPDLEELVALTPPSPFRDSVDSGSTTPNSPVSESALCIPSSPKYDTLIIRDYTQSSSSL

The assay deals with Metabotropic glutamate receptor 5 (Rattus norvegicus) (UniProt P31424). Put plainly: mGlu5 allosteric site binding affinity, dose response, biochemical, rat, HEK293A membranes, [3H]methoxyPEPy, full curve (AID 652196). Particulars: rmGlu5 HEK293A membranes, [3H]methoxyPEPy displacement. In a few lines:
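Evaluation: Ki from radioligand displacement | Material: Rat mGlu5 HEK293A cell membranes | Reagent: Radioligand [3H]methoxyPEPy at 2 nM | Compound: 10 doses, 0.1 nM–10 µM, 1% DMSO | Medium: HEPES-buffered HBSS with probenecid, pH 7.4 | Signal: Filter binding with scintillation counting | Times: Membrane, radioligand and compound incubation 1 h at room temperature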
As usually defined, the Ki is a measure of affinity in units of concentration, obtained from inhibition or displacement. In the case of `O=C(c1ccc(C#Cc2cccc(F)c2)cn1)N1CCOCC1`, the Ki is 67.7 nM. As for `O=C(c1ccc(C#Cc2cccc(F)c2)cn1)N1CCCCC1`, the figure is 12.1 nM; as for `O=C(c1ccc(C#Cc2cccc(F)c2)cn1)N1CC2CC2C1` (centres undefined), 18.2 nM; as for `O=C(c1ccc(C#Cc2cccc(F)c2)cc1)N1CCC1`, 29.6 nM. For the compound `CC1CCN1C(=O)c1ccc(C#Cc2cccc(F)c2)cn1` (centres undefined), the Ki was 5.4 nM. For the compound `O=C(c1ccc(C#Cc2cccc(F)c2)cn1)N1CCCCCC1`, the Ki was 18.7 nM. Take `O=C(c1ccc(C#Cc2cccc(F)c2)cn1)N1CCC1`: the Ki is 51.6 nM. Next, `O=C(c1ccc(C#Cc2cccc(F)c2)cn1)N1CC(F)C1`: 48.7 nM; `O=C(c1ccc(C#Cc2cccc(F)c2)cn1)N1CCC(F)(F)C1`: 19 nM.
